Reference: ChEMBL document CHEMBL1126068, “Renin inhibitors containing C-termini derived from mercaptoheterocycles” (J Med Chem, 1992)
pIC50: −log10 of the molar value.

Assays:
Renin = target: T1, Renin (Homo sapiens, UniProt P00797); test: The compound was tested in vitro for inhibition of human plasma renin.; format: cell-free
T1 sequence (P00797 whole entry): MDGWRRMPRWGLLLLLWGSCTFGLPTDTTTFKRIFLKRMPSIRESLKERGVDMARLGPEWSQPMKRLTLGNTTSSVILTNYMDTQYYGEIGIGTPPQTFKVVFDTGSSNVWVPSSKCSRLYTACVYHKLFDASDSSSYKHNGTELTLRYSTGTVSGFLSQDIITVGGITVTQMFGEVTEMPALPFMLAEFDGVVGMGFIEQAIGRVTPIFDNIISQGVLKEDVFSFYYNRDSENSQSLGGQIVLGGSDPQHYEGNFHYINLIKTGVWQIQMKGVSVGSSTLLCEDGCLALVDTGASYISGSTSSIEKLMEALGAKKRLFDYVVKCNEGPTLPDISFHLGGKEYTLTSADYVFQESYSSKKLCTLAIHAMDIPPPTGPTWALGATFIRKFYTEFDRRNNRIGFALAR
Summary of the method: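 Lyophilized human plasma was reconstituted in distilled water on the assay day. Angiotensin I was measured by radioimmunoassay (commercial kit) at pH 7.4 in phosphate buffer, 37 °C, with PMSF to block angiotensinases. Inhibitors came from a 1 mM DMF stock serially diluted to 3–5 concentrations, run in duplicate and averaged. IC50 was calculated by linear regression.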

[1] = Inhibition of plasma renin determined at Peak change in mean arterial pressure at the dose of 0.44 mg/kg administered through intravenously in Rhesus monkeys.; format: functional; conditions: Cercopithecidae, route intravenous
Summary of the method: (§1)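 Conscious male and female rhesus monkeys kept on a low-sodium diet, given furosemide the evening before, and fasted 18 h before and during the study. MAP was read directly and blood drawn for PRA through chronic arterial access ports. Compound was given IV via venous catheter in 0.05% acetic acid/5% dextrose/H2O, 20 min after a vehicle control. Time courses were plotted and peak changes taken; N = 2.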

[2] = Peak change in heart rate (average) at the dose of 0.44 mg/kg administered through intravenously in Rhesus monkeys.; format: functional, Cercopithecidae; conditions: route intravenous; summary of the method: as §1
[3] = Peak change in mean arterial pressure (average) at the dose of 0.44 mg/kg administered through intravenously in Rhesus monkeys.; format: functional, Cercopithecidae, Artery; conditions: route intravenous; summary of the method: as §1
[4] = Peak change in heart rate (average) at the dose of 0.42 mg/kg administered through intravenously in Rhesus monkeys.; format: functional, Cercopithecidae; conditions: route intravenous; summary of the method: as §1
[5] = Inhibition of plasma renin determined at Peak change in mean arterial pressure at the dose of 0.42 mg/kg administered through intravenously in Rhesus monkeys.; format: functional; conditions: Cercopithecidae, route intravenous; summary of the method: as §1
[6] = Peak change in mean arterial pressure (average) at the dose of 0.42 mg/kg administered through intravenously in Rhesus monkeys.; format: functional, Cercopithecidae, Artery; conditions: route intravenous; summary of the method: as §1
[7] = Peak change in mean arterial pressure (average) at the dose of 0.39 mg/kg administered through intravenously in Rhesus monkeys.; format: functional, Cercopithecidae, Artery; conditions: route intravenous; summary of the method: as §1
[8] = Inhibition of plasma renin determined at Peak change in mean arterial pressure at the dose of 0.39 mg/kg administered through intravenously in Rhesus monkeys.; format: functional; conditions: Cercopithecidae, route intravenous; summary of the method: as §1
[9] = Peak change in heart rate (average) at the dose of 0.39 mg/kg administered through intravenously in Rhesus monkeys.; format: functional, Cercopithecidae; conditions: route intravenous; summary of the method: as §1
[10] = Peak change in mean arterial pressure (average) at the dose of 1.19 mg/kg administered through intravenously in Rhesus monkeys.; format: functional, Cercopithecidae, Artery; conditions: route intravenous; summary of the method: as §1
[11] = Peak change in heart rate (average) at the dose of 1.19 mg/kg administered through intravenously in Rhesus monkeys.; format: functional, Cercopithecidae; conditions: route intravenous; summary of the method: as §1
[12] = Inhibition of plasma renin determined at Peak change in mean arterial pressure at the dose of 1.19 mg/kg administered through intravenously in Rhesus monkeys.; format: functional; conditions: Cercopithecidae, route intravenous; summary of the method: as §1
[13] = Peak change in heart rate (average) at the dose of 0.34 mg/kg administered through intravenously in Rhesus monkeys.; format: functional, Cercopithecidae; conditions: route intravenous; summary of the method: as §1
[14] = Inhibition of plasma renin determined at Peak change in mean arterial pressure at the dose of 0.34 mg/kg administered through intravenously in Rhesus monkeys.; format: functional; conditions: Cercopithecidae, route intravenous; summary of the method: as §1
[15] = Peak change in mean arterial pressure (average) at the dose of 0.34 mg/kg administered through intravenously in Rhesus monkeys.; format: functional, Cercopithecidae, Artery; conditions: route intravenous; summary of the method: as §1
[16] = Inhibition of plasma renin determined at Peak change in mean arterial pressure at the dose of 0.88 mg/kg administered through intravenously in Rhesus monkeys.; format: functional; conditions: Cercopithecidae, route intravenous; summary of the method: as §1
[17] = Peak change in mean arterial pressure (average) at the dose of 0.88 mg/kg administered through intravenously in Rhesus monkeys.; format: functional, Cercopithecidae, Artery; conditions: route intravenous; summary of the method: as §1
[18] = Peak change in heart rate (average) at the dose of 0.88 mg/kg administered through intravenously in Rhesus monkeys.; format: functional, Cercopithecidae; conditions: route intravenous; summary of the method: as §1
[19] = Peak change in mean arterial pressure (average) at the dose of 0.40 mg/kg administered through intravenously in Rhesus monkeys.; format: functional, Cercopithecidae, Artery; conditions: dose 0.4 mg/kg; route intravenous; summary of the method: as §1
[20] = Inhibition of plasma renin determined at Peak change in mean arterial pressure at the dose of 0.40 mg/kg administered through intravenously in Rhesus monkeys.; format: functional; conditions: Cercopithecidae, route intravenous; summary of the method: as §1
[21] = Peak change in heart rate (average) at the dose of 0.40 mg/kg administered through intravenously in Rhesus monkeys.; format: functional, Cercopithecidae; conditions: dose 0.4 mg/kg; route intravenous; summary of the method: as §1
[22] = Peak change in mean arterial pressure (average) at the dose of 0.35 mg/kg administered through intravenously in Rhesus monkeys.; format: functional, Cercopithecidae, Artery; conditions: route intravenous; summary of the method: as §1
[23] = Peak change in heart rate (average) at the dose of 0.35 mg/kg administered through intravenously in Rhesus monkeys.; format: functional, Cercopithecidae; conditions: route intravenous; summary of the method: as §1
[24] = Inhibition of plasma renin determined at Peak change in mean arterial pressure at the dose of 0.35 mg/kg administered through intravenously in Rhesus monkeys.; format: functional; conditions: Cercopithecidae, route intravenous; summary of the method: as §1

SMILES | pIC50 (Renin) | also measured
CCOC(=O)Cn1nnnc1SC[C@H](O)[C@H](CC1CCCCC1)NC(=O)[C@H](Cc1cnc[nH]1)NC(=O)[C@H](Cc1ccccc1)NC(=O)OC(C)(C)C | 6.68 | 
CC(C)(C)OC(=O)N[C@@H](Cc1ccccc1)C(=O)N[C@@H](Cc1c[nH]cn1)C(=O)N[C@@H](CC1CCCCC1)[C@@H](O)CSc1nnc(Nc2ccccc2)s1 | 5.48 | 
CC(C)(C)OC(=O)N[C@@H](Cc1ccccc1)C(=O)N[C@@H](Cc1c[nH]cn1)C(=O)N[C@@H](CC1CCCCC1)[C@@H](O)CSc1nnc(C(F)(F)F)n1CCc1ccncc1 | 7.39 | inhibition in vivo at 0.44 mg/kg [1]: 93%; Peak deltaHR [2]: -1 beats min-1; Peak deltaMAP [3]: -10 mmHg
CC(C)(C)OC(=O)N[C@@H](Cc1ccccc1)C(=O)N[C@@H](Cc1cnc[nH]1)C(=O)N[C@@H](CC1CCCCC1)[C@@H](O)CSc1ccccn1 | 6.70 | 
CN(C)CCNC(=O)Cn1nnnc1SC[C@H](O)[C@H](CC1CCCCC1)NC(=O)[C@H](Cc1c[nH]cn1)NC(=O)[C@H](Cc1ccccc1)NC(=O)OC(C)(C)C | 5.89 | 
CC(C)(C)OC(=O)N[C@@H](Cc1ccccc1)C(=O)N[C@@H](Cc1c[nH]cn1)C(=O)N[C@@H](CC1CCCCC1)[C@@H](O)CSc1nnnn1CCN1CCOCC1 | 7.41 | Peak deltaHR [4]: -8 beats min-1; inhibition in vivo at 0.42 mg/kg [5]: 90%; Peak deltaMAP [6]: -10.5 mmHg
Cn1c(SC[C@H](O)[C@H](CC2CCCCC2)NC(=O)[C@H](Cc2c[nH]cn2)NC(=O)[C@H](Cc2ccccc2)NC(=O)OC(C)(C)C)nnc1C(F)(F)F | 7.41 | Peak deltaMAP [7]: -11 mmHg; inhibition in vivo at 0.39 mg/kg [8]: 85%; Peak deltaHR [9]: -5 beats min-1
CC(C)(C)OC(=O)N[C@@H](Cc1ccccc1)C(=O)N[C@@H](Cc1cnc[nH]1)C(=O)N[C@@H](CC1CCCCC1)[C@@H](O)CSc1nnnn1CC(N)=O | 6.35 | 
CC(C)(C)OC(=O)N[C@@H](Cc1ccccc1)C(=O)N[C@@H](Cc1c[nH]cn1)C(=O)N[C@@H](CC1CCCCC1)[C@@H](O)CSC1CCCCC1 | 6.54 | 
CN1CCN(C(=O)Cn2nnnc2SC[C@H](O)[C@H](CC2CCCCC2)NC(=O)[C@H](Cc2c[nH]cn2)NC(=O)[C@H](Cc2ccccc2)NC(=O)OC(C)(C)C)CC1 | 6.44 | 
Cn1ccnc1SC[C@H](O)[C@H](CC1CCCCC1)NC(=O)[C@H](Cc1c[nH]cn1)NC(=O)[C@H](Cc1ccccc1)NC(=O)OC(C)(C)C | 6.91 | Peak deltaMAP [10]: -8.5 mmHg; Peak deltaHR [11]: -3 beats min-1; inhibition in vivo at 1.19 mg/kg [12]: 75%
CC(C)(C)OC(=O)N[C@@H](Cc1ccccc1)C(=O)N[C@@H](Cc1c[nH]cn1)C(=O)N[C@@H](CC1CCCCC1)[C@@H](O)CSc1nnnn1CCc1ccncc1 | 7.51 | Peak deltaHR [13]: 1 beats min-1; inhibition in vivo at 0.34 mg/kg [14]: 95%; Peak deltaMAP [15]: -22 mmHg
C[n+]1ccc(CCn2nnnc2SC[C@H](O)[C@H](CC2CCCCC2)NC(=O)[C@H](Cc2c[nH]cn2)NC(=O)[C@H](Cc2ccccc2)NC(=O)OC(C)(C)C)cc1 | 6.17 | 
Cn1nc(C(F)(F)F)nc1SC[C@H](O)[C@H](CC1CCCCC1)NC(=O)[C@H](Cc1c[nH]cn1)NC(=O)[C@H](Cc1ccccc1)NC(=O)OC(C)(C)C | 6.41 | 
CC(C)(C)OC(=O)N[C@@H](Cc1ccccc1)C(=O)N[C@@H](Cc1c[nH]cn1)C(=O)N[C@@H](CC1CCCCC1)[C@@H](O)CSc1ncc2ccccn12 | 6.15 | 
C=CCn1c(SC[C@H](O)[C@H](CC2CCCCC2)NC(=O)[C@H](Cc2c[nH]cn2)NC(=O)[C@H](Cc2ccccc2)NC(=O)OC(C)(C)C)nnc1C(F)(F)F | 6.69 | 
CN(C)CCn1nnnc1SC[C@H](O)[C@H](CC1CCCCC1)NC(=O)[C@H](Cc1cnc[nH]1)NC(=O)[C@H](Cc1ccccc1)NC(=O)OC(C)(C)C | 6.84 | 
Cn1cnnc1SC[C@H](O)[C@H](CC1CCCCC1)NC(=O)[C@H](Cc1c[nH]cn1)NC(=O)[C@H](Cc1ccccc1)NC(=O)OC(C)(C)C | 7.09 | inhibition in vivo at 0.88 mg/kg [16]: 90%; Peak deltaMAP [17]: -9 mmHg; Peak deltaHR [18]: 17 beats min-1
CC(C)(C)OC(=O)N[C@@H](Cc1ccccc1)C(=O)N[C@@H](Cc1c[nH]cn1)C(=O)N[C@@H](CC1CCCCC1)[C@@H](O)CSc1nnnn1CCc1ccc(O)cc1 | 7.48 | 
CC(C)(C)OC(=O)N[C@@H](Cc1ccccc1)C(=O)N[C@@H](Cc1c[nH]cn1)C(=O)N[C@@H](CC1CCCCC1)[C@@H](O)CS(=O)(=O)c1nnnn1CCc1cc[n+]([O-])cc1 | 7.43 | Peak deltaMAP [19]: -12 mmHg; inhibition in vivo at 0.4 mg/kg [20]: 98%; Peak deltaHR [21]: 23 beats min-1
Cn1nnnc1SC[C@H](O)[C@H](CC1CCCCC1)NC(=O)[C@H](Cc1c[nH]cn1)NC(=O)[C@H](Cc1ccccc1)NC(=O)OC(C)(C)C | 7.49 | Peak deltaMAP [22]: -9 mmHg; Peak deltaHR [23]: -5 beats min-1; inhibition in vivo at 0.35 mg/kg [24]: 89%
CC(C)(C)OC(=O)N[C@@H](Cc1ccccc1)C(=O)N[C@@H](Cc1cnc[nH]1)C(=O)N[C@@H](CC1CCCCC1)[C@@H](O)CSc1nnnn1CC(=O)O | 6.40 | 
Cc1ccnc(SC[C@H](O)[C@H](CC2CCCCC2)NC(=O)[C@H](Cc2cnc[nH]2)NC(=O)[C@H](Cc2ccccc2)NC(=O)OC(C)(C)C)n1 | 6.62 | 
CC(C)(C)OC(=O)N[C@@H](Cc1ccccc1)C(=O)N[C@@H](Cc1cnc[nH]1)C(=O)N[C@@H](CC1CCCCC1)[C@@H](O)CSc1nnnn1CC(=O)NCCN1CCOCC1 | 6.50 | 
